Experimental data as given in PMC3512081 (Journal of immunology (Baltimore, Md. : 1950), 2011).
“And” between values parts separate entries of the source, which are not always exact repeats. Equal entries are not always repeated. Where two headings read alike, the source gives them in different places.

How the values were obtained:
[1] = test system: EG7 WT and GFP-transduced cells; assay: 3H-L-tryptophan uptake by IDO negative EG7 cells; type: cell-based, mouse
Procedure, shortened: (§1)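 EG7 mouse T lymphoma cells: wild-type, GFP-only lentivirus controls, or an IDO/GFP lentivirus-transduced clone. Cultured 48 h, washed, then held 20-30 min in PBS or sodium-free choline buffer (pH 7.4). 3H-L-tryptophan was added at 50 pmol/ml and incubated a fixed time at 37°C. Uptake was stopped by spinning cells through oil. Competitors: BCH, D- or L-Met titrations, glutamine. Duplicate samples. Ki fitted assuming one or two transport systems.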

[2] = test system: IDO-transduced (C7) EG7 cells; assay: 3H-L-tryptophan uptake by IDO positive EG7 cells; type: cell-based, mouse; settings: for tryptophan uptake maintained: 0.05mM, EG7-C7 cells, absence of BCH; for fold lower affinity of the additional transporter versus the first transporter: IDO positive C7 cells, equation based on two independent systems; for effect on tryptophan uptake, inhibitor alone: IDO positive cells
Procedure, shortened: as §1

[3] = test system: WT and GFP-transduced Hela cells; assay: 3H-L-tryptophan uptake by IDO negative Hela cells; type: cell-based, human; settings: for effect of excess unlabelled amino acid on 3H-tryptophan uptake: IDO negative Hela cells, high concentration (5mM glycine, histidine, glutamine)
Procedure, shortened: (§2)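 HeLa cells were used untreated, GFP-transduced, human-IDO lentivirus-transduced, or given 1000 U/ml IFNγ for 48 h, and assayed at 90-100% confluence. Preincubated 20-30 min in PBS or choline buffer (pH 7.4). 3H-L-tryptophan was added at 50 pmol/ml, with initial-rate uptake over 3 min at 37°C. Stopped with 20mM L-lysine in ice-cold PBS, then NaOH/SDS lysis and scintillation counting. Competitors: BCH, D/L-Met, 5mM histidine, glycine or glutamine, and titrations. Triplicates, normalized; Student's t-test.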

[4] = test system: IDO-lentivirus transduced or IFN-γ treated Hela cells; assay: 3H-L-tryptophan uptake by IDO positive Hela cells; type: cell-based, human; settings: for Ki: read-out: Ki for 3H-tryptophan uptake; for effect of excess unlabelled amino acid on 3H-tryptophan uptake: high concentration (5mM glycine, histidine, glutamine)
Procedure, shortened: as §2

[5] = test system: IDO induced tryptophan transporter; type: cell-based, human; settings: for effect on tryptophan uptake in the presence of 2.5mM glutamine: IDO positive Hela cells, L-tryptophan at 2mM
Procedure, shortened: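 IFN-γ-treated or human IDO-lentivirus-transduced Hela cells are grown 48h to 90-100% confluence, washed, then preincubated 20-30 min in PBS or choline buffer (pH 7.4). Add 3H-L-tryptophan at 50pmol/ml with competing amino acid and take uptake at 37°C under initial-rate conditions over 3 min. Stop with 20mM L-lysine in ice-cold PBS, lyse in 1% NaOH/0.1% SDS, and count by liquid scintillation.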

histidine uptake = assay: 14C-histidine uptake; type: cell-based; settings: data not shown
activated human T cells = assay: Tryptophan uptake by activated human T cells; type: cell-based; settings: preliminary data, not shown
[6] = WT and GFP-transduced Hela cells

NC1(C(=O)O)CC2CCC1C2 (stereo not drawn) [BCH, 2-aminobicyclo-(2,2,1)-heptane-2-carboxylic acid]
effect on transporter-mediated 3H-L-tryptophan uptake ([1]; high concentrations, EG7-WT and GFP cells, sodium-free): completely abolished | effect on transporter-mediated 3H-L-tryptophan uptake ([2]; high concentrations, IDO positive EG7 cells, sodium-free): completely abolished | effect on 3H-tryptophan uptake [3, 6]: strongly inhibited | Ki ([3]; read-out: Ki for 3H-tryptophan uptake, control Hela cells): 12 µM | Ki ([4]; IDO transduced Hela cells): ~300 µM | Ki ([4]; IFN-γ treated Hela cells): ~600 µM | effect on tryptophan uptake in the presence of 2.5mM glutamine [5]: no additional inhibition

CSCC[C@@H](N)C(=O)O [D-Met, D-Methionine]
inhibition of tryptophan uptake ([1]; 0.05mM, WT and GFP-expressing EG7 cells, absence of BCH): over 80% | tryptophan uptake maintained [2]: greater than 40% | fold higher Ki in IDO positive cells than IDO negative cells ([2]; EG7 cells, single uptake system calculation): approximately 10 fold | fold lower affinity of the additional transporter versus the first transporter [2]: 10 fold | Ki ([2]; read-out: Ki calculated based on a single tryptophan uptake system, IDO positive EG7 cells): 100 to 300 µM | effect on 3H-tryptophan uptake [3, 6]: strongly inhibited

N[C@H](Cc1c[nH]c2ccccc12)C(=O)O [D-tryptophan]
effect on tryptophan uptake in the presence of 2.5mM glutamine [5]: minimal inhibition

N[C@@H](Cc1ccc(O)c(O)c1)C(=O)O [L-Dopa, L-3,4-dihydroxyphenylalanine]
effect on tryptophan uptake in the presence of 2.5mM glutamine [5]: inhibited

CSCC[C@H](N)C(=O)O [L-Met, L-methionine]
inhibition at 50 µM ([1]; Mus musculus, EG7, read-out: inhibition of tryptophan uptake): > 80% | tryptophan uptake maintained [2]: greater than 40% | fold lower affinity of the additional transporter versus the first transporter [2]: 10 fold | effect on 3H-tryptophan uptake [3, 6]: strongly inhibited

CNC(C)(C)C(=O)O [MeAIB, methyl-aminoisobutyric acid]
effect on tryptophan uptake, inhibitor alone ([2]; data not shown): minimal effect

CCN1C(=O)C=CC1=O [NEM, N-ethyl maleimide]
effect on tryptophan uptake, inhibitor alone ([2]; data not shown): minimal effect

NC(=O)CC[C@H](N)C(=O)O [glutamine]
tryptophan uptake in the presence of glutamine ([1]; WT and GFP-transduced EG7 cells, data not shown): inhibited | tryptophan uptake in the presence of glutamine ([2]; murine EG7-IDO positive cells, data not shown): resistant to inhibition | effect of excess unlabelled amino acid on 3H-tryptophan uptake [3]: completely inhibited | effect of glutamine alone on tryptophan uptake [3, 6]: completely abolished | tryptophan uptake maintained ([4]; 5mM, IDO positive Hela cells): over 50% | fold increase in Ki for IDO positive cells compared with IDO negative controls ([4]; Hela cells): 10 fold | effect of excess unlabelled amino acid on 3H-tryptophan uptake ([4]; IDO positive Hela cells): a proportion of the tryptophan uptake was retained | effect on uptake of 14C-histidine (histidine uptake): inhibited | sensitivity of tryptophan uptake to inhibition (activated human T cells): highly sensitive to inhibition

NCC(=O)O [glycine]
effect of excess unlabelled amino acid on 3H-tryptophan uptake [3]: no effect | effect of excess unlabelled amino acid on 3H-tryptophan uptake ([4]; IDO positive Hela cells): no effect

N[C@@H](Cc1c[nH]cn1)C(=O)O [histidine]
effect of excess unlabelled amino acid on 3H-tryptophan uptake [3]: completely inhibited | fold increase in Ki for IDO positive cells compared with IDO negative controls ([4]; Hela cells): 10 fold | effect of excess unlabelled amino acid on 3H-tryptophan uptake ([4]; IDO positive Hela cells): a proportion of the tryptophan uptake was retained | effect on uptake of 14C-histidine (histidine uptake): inhibited

N[C@@H](Cc1ccccc1)C(=O)O [phenylalanine]
effect on tryptophan uptake in the presence of 2.5mM glutamine [5]: inhibited | inhibition of tryptophan uptake in the presence of glutamine ([5]; IFN-γ-treated and IDO transduced Hela cells, 2.5mM glutamine): over 50%

N[C@@H](Cc1c[nH]c2ccccc12)C(=O)O [tryptophan, L-tryptophan]
effect of excess unlabelled amino acid on 3H-tryptophan uptake [3]: effectively competed | calculated Ki compared between cell types ([4]; Hela cells, IDO positive versus IDO negative): almost identical | effect of excess unlabelled amino acid on 3H-tryptophan uptake ([4]; IDO positive Hela cells): effectively competed | effect on tryptophan uptake in the presence of 2.5mM glutamine [5]: reduced to baseline | Ki ([5]; read-out: Ki of the induced glutamine-resistant 3H-tryptophan transport, IDO positive tumor cells, 2.5mM glutamine): 2.3 to 4.2 µM and 3 µM | effect on uptake of 14C-histidine (histidine uptake): inhibited

N[C@@H](Cc1ccc(O)cc1)C(=O)O [tyrosine]
effect on tryptophan uptake in the presence of 2.5mM glutamine [5]: little additional effect
